Measurements: ChEMBL document CHEMBL4219031, “Identification and Characterization of Von Hippel-Lindau-Recruiting Proteolysis Targeting Chimeras (PROTACs) of TANK-Binding Kinase 1” (J Med Chem, 2018)

What was measured:
[1] = target: T1, von Hippel-Lindau disease tumor suppressor/Serine/threonine-protein kinase TBK1 (Homo sapiens, UniProt Q9UHD2+P40337); experiment: Induction of VHL-mediated TBK1 degradation in human Panc02.13 cells after 16 hrs by Western blot method; format: cell-based
Summary of the method: (§1)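 For phospho-IRF3 read-out, TLR3 agonist Poly I:C added for the final 3 h. Cells lysed in RIPA buffer with protease/phosphatase inhibitors, lysates clarified at 16,000g, run on SDS-PAGE and immunoblotted for TBK1, pIRF3 and GAPDH.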
Target sequence in this assay (P40337 whole entry, one chain of several): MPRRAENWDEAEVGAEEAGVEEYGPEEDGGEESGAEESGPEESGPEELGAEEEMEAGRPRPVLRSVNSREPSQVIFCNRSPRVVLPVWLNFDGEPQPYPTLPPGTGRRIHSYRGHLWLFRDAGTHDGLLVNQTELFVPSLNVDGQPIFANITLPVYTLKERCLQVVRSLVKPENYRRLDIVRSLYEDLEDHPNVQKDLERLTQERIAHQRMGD

[2] = target: T2, Serine/threonine-protein kinase TBK1 (Homo sapiens, UniProt Q9UHD2); experiment: Binding affinity to human full length wild-type TBK1 expressed in mammalian expression system
T2 sequence (Q9UHD2 whole entry): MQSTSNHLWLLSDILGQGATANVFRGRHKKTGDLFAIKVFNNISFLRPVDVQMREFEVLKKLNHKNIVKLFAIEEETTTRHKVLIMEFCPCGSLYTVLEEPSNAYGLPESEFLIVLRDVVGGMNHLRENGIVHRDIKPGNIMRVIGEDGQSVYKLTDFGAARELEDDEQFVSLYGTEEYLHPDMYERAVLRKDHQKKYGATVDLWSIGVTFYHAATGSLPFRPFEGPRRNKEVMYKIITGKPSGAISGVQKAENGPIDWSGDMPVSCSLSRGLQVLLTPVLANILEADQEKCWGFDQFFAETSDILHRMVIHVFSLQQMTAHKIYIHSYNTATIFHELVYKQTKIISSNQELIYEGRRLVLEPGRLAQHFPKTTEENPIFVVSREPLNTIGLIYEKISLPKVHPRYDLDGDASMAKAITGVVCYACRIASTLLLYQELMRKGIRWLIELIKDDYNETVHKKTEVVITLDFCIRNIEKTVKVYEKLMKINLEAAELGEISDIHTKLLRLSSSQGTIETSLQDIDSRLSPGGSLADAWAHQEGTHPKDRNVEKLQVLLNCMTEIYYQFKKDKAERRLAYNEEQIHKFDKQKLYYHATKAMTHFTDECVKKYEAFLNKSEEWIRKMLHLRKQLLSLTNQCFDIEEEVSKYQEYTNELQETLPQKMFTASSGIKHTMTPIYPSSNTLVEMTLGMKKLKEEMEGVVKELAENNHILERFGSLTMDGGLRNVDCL

[3] = target: T1, von Hippel-Lindau disease tumor suppressor/Serine/threonine-protein kinase TBK1; experiment: Induction of VHL-mediated TBK1 degradation in human Panc02.13 cells after 16 hrs by Western blot method relative to control; format: cell-based
Summary of the method: as §1, with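 “Panc02.13 cells grown in RPMI-1640 with 15% FBS and 10 units/mL human recombinant insulin, exposed to compound for 16 h. For” for “For”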
Target sequence in this assay (P40337 whole entry, looked up, one chain of several): as the sequence (P40337 whole entry, one chain of several) above

[4] = target: von Hippel-Lindau disease tumor suppressor/Elongin-C/Elongin-B/HIF1A (Homo sapiens, UniProt P40337+Q15369+Q15370+Q16665); experiment: Inhibition of His-tagged VHL/elongin B/elongin C (unknown origin) interaction with HIF1alpha preincubated for 10 mins followed by fluorescin labelled HIF1alpha peptide addition measured after 2 hrs by fluorescence polarization assay; format: protein-complex assay
von Hippel-Lindau disease tumor suppressor/Elongin-C/Elongin-B/HIF1A, sequence (P40337 whole entry, looked up): as the sequence (P40337 whole entry, one chain of several) above
von Hippel-Lindau disease tumor suppressor/Elongin-C/Elongin-B/HIF1A, sequence (Q15369 whole entry, looked up): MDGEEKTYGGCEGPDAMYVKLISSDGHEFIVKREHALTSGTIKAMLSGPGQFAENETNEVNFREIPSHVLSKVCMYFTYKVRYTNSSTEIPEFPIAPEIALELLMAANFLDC
von Hippel-Lindau disease tumor suppressor/Elongin-C/Elongin-B/HIF1A, sequence (Q15370 whole entry, looked up): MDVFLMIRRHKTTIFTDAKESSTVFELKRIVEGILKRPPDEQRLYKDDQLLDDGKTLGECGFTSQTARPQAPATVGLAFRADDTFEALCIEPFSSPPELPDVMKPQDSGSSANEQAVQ
von Hippel-Lindau disease tumor suppressor/Elongin-C/Elongin-B/HIF1A, sequence (Q16665 whole entry, looked up): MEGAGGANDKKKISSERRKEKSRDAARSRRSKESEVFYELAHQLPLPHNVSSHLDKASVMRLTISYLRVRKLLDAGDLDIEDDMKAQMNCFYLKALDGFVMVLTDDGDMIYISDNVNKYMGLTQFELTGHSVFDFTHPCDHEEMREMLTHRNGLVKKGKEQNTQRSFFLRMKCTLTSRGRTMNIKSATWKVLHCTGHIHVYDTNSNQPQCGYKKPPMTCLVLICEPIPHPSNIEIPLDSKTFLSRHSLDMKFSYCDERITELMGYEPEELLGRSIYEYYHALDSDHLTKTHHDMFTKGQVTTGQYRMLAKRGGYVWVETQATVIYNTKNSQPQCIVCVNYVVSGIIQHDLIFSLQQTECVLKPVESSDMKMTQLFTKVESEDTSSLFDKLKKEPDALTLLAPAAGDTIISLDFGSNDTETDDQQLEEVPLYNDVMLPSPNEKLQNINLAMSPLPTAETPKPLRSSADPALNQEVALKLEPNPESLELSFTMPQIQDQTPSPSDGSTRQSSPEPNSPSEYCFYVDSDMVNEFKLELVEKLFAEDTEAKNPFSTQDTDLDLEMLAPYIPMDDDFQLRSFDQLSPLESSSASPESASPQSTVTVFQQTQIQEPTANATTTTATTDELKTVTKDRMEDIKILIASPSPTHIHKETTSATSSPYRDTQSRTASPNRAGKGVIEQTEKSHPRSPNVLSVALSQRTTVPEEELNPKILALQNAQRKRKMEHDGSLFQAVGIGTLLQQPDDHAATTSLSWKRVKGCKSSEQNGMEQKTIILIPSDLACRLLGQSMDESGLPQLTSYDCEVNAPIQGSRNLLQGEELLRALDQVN
Summary of the method: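 VHL coexpressed and copurified with Elongin B and C (VCB). Compound preincubated 10 min with VHL in 50 mM Tris pH 7.5, 200 mM NaCl, 2 mM DTT, 1% DMSO. Polarization converted to percent binding against control wells; IC50 from four-parameter fit.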

SMILES: Cc1ncsc1-c1ccc(CNC(=O)[C@@H]2C[C@@H](O)CN2C(=O)[C@@H](NC(=O)COCCCOCCCCOCCCOc2ccc(Nc3ncc(Cl)c(NCCCN(C)C(=O)C4CCC4)n3)cc2)C(C)(C)C)cc1
- DC50 [1]: 10 nM
- Kd [2]: 10.4 nM
- Emax [3]: 96%

SMILES: Cc1ncsc1-c1ccc(CNC(=O)[C@@H]2C[C@@H](O)CN2C(=O)[C@@H](NC(=O)COCCCOCCCOc2ccc(Nc3ncc(Br)c(NCCCN(C)C(=O)C4CCC4)n3)cc2)C(C)(C)C)cc1
- DC50 [1]: > 1000 nM

SMILES: CC[C@H](NC(=O)COCCCOCCCCOCCCOc1ccc(Nc2ncc(Br)c(NCCCN(C)C(=O)C3CCC3)n2)cc1)C(=O)N1C[C@H](O)C[C@H]1C(=O)NCc1ccc(-c2scnc2C)cc1
- DC50 [1]: 864 nM
- IC50 [4]: 9900 nM
- Emax [3]: 71%

SMILES: CCc1cnc(Nc2ccc(OCCCOCCCCOCCCOCC(=O)N[C@H](C(=O)N3C[C@H](O)C[C@H]3C(=O)NCc3ccc(-c4scnc4C)cc3)C(C)(C)C)cc2)nc1NCCCN(C)C(=O)C1CCC1
- DC50 [1]: 121 nM
- Kd [2]: 275 nM
- Emax [3]: 77%

SMILES: Cc1ncsc1-c1ccc(CNC(=O)[C@@H]2C[C@@H](O)CN2C(=O)[C@@H](NC(=O)COCCOCCCCOCCCCOCCOCCOc2ccc(Nc3ncc(Br)c(NCCCN(C)C(=O)C4CCC4)n3)cc2)C(C)(C)C)cc1
- DC50 [1]: 3 nM
- Emax [3]: 96%

SMILES: Cc1ncsc1-c1ccc(CNC(=O)[C@@H]2C[C@@H](O)CN2C(=O)[C@@H](NC(=O)COCCCOCCCCOCCCOc2ccc(Nc3ncc(C(F)(F)F)c(NCCCN(C)C(=O)C4CCC4)n3)cc2)C(C)(C)C)cc1
- DC50 [1]: 29 nM
- Kd [2]: 13 nM
- Emax [3]: 96%

SMILES: Cc1ncsc1-c1ccc(CNC(=O)[C@@H]2C[C@@H](O)CN2C(=O)[C@@H](NC(=O)CCOCCCOCCCOCCCOCCCOc2ccc(Nc3ncc(Br)c(NCCCN(C)C(=O)C4CCC4)n3)cc2)C(C)(C)C)cc1
- DC50 [1]: 25 nM
- Emax [3]: 96%

SMILES: Cc1ncsc1-c1ccc(CNC(=O)[C@@H]2C[C@@H](O)CN2C(=O)[C@@H](NC(=O)CCCCCOCCOc2ccc(Nc3ncc(Br)c(NCCCN(C)C(=O)C4CCC4)n3)cc2)C(C)(C)C)cc1
- DC50 [1]: > 1000 nM

SMILES: Cc1ncsc1-c1ccc(CNC(=O)[C@@H]2C[C@@H](O)CN2C(=O)[C@@H](NC(=O)COCCCOCCCCOCCCOc2ccc(Nc3ncc(F)c(NCCCN(C)C(=O)C4CCC4)n3)cc2)C(C)(C)C)cc1
- DC50 [1]: 282 nM
- Kd [2]: 104 nM
- Emax [3]: 74%

SMILES: C=Cc1cnc(Nc2ccc(OCCCOCCCCOCCCOCC(=O)N[C@H](C(=O)N3C[C@H](O)C[C@H]3C(=O)NCc3ccc(-c4scnc4C)cc3)C(C)(C)C)cc2)nc1NCCCN(C)C(=O)C1CCC1
- DC50 [1]: 48 nM
- Kd [2]: 130 nM
- Emax [3]: 96%

SMILES: Cc1ncsc1-c1ccc(CNC(=O)[C@@H]2C[C@@H](O)CN2C(=O)[C@@H](NC(=O)COCCOCCOCCOCCOc2ccc(Nc3ncc(Br)c(NCCCN(C)C(=O)C4CCC4)n3)cc2)C(C)(C)C)cc1
- DC50 [1]: 103 nM
- Emax [3]: 92%

SMILES: Cc1ncsc1-c1ccc(CNC(=O)[C@@H]2C[C@@H](O)CN2C(=O)CNC(=O)COCCCOCCCCOCCCOc2ccc(Nc3ncc(Br)c(NCCCN(C)C(=O)C4CCC4)n3)cc2)cc1
- DC50 [1]: > 1000 nM
- IC50 [4]: > 100000 nM
- Emax [3]: 0%

SMILES: Cc1ncsc1-c1ccc(CNC(=O)[C@@H]2C[C@@H](O)CN2C(=O)[C@@H](NC(=O)COCCCCCOCCCCOCCCCOCCCCOCCCCCOc2ccc(Nc3ncc(Br)c(NCCCN(C)C(=O)C4CCC4)n3)cc2)C(C)(C)C)cc1
- DC50 [1]: 292 nM
- Emax [3]: 76%

SMILES: Cc1ncsc1-c1ccc(CNC(=O)[C@@H]2C[C@@H](O)CN2C(=O)[C@@H](NC(=O)COCCCCOc2ccc(Nc3ncc(Br)c(NCCCN(C)C(=O)C4CCC4)n3)cc2)C(C)(C)C)cc1
- DC50 [1]: > 1000 nM

SMILES: Cc1cnc(Nc2ccc(OCCCOCCCCOCCCOCC(=O)N[C@H](C(=O)N3C[C@H](O)C[C@H]3C(=O)NCc3ccc(-c4scnc4C)cc3)C(C)(C)C)cc2)nc1NCCCN(C)C(=O)C1CCC1
- DC50 [1]: 92 nM
- Kd [2]: 270 nM
- Emax [3]: 89%

SMILES: Cc1ncsc1-c1ccc(CNC(=O)[C@@H]2C[C@@H](O)CN2C(=O)[C@@H](NC(=O)CCCCCOCCCCOCCCCOc2ccc(Nc3ncc(Br)c(NCCCN(C)C(=O)C4CCC4)n3)cc2)C(C)(C)C)cc1
- DC50 [1]: 95 nM
- Emax [3]: 90%

SMILES: Cc1ncsc1-c1ccc(CNC(=O)[C@@H]2C[C@@H](O)CN2C(=O)[C@@H](NC(=O)COCCOCCOCCCCOc2ccc(Nc3ncc(Br)c(NCCCN(C)C(=O)C4CCC4)n3)cc2)C(C)(C)C)cc1
- DC50 [1]: 71 nM
- Emax [3]: 86%

SMILES: Cc1ncsc1-c1ccc(CNC(=O)[C@@H]2C[C@@H](O)CN2C(=O)[C@@H](NC(=O)COCCCOCCCCOCCCOc2ccc(Nc3ncc(Br)c(NCCCN(C)C(=O)C4CCC4)n3)cc2)C(C)C)cc1
- DC50 [1]: 44 nM
- IC50 [4]: 5500 nM
- Emax [3]: 88%

SMILES: Cc1ncsc1-c1ccc(CNC(=O)[C@@H]2C[C@@H](O)CN2C(=O)[C@@H](NC(=O)COCCOCCOc2ccc(Nc3ncc(Br)c(NCCCN(C)C(=O)C4CCC4)n3)cc2)C(C)(C)C)cc1
- DC50 [1]: > 1000 nM

SMILES: Cc1ncsc1-c1ccc(CNC(=O)[C@@H]2C[C@@H](O)CN2C(=O)[C@@H](NC(=O)COCCCOCCCCCOc2ccc(Nc3ncc(Br)c(NCCCN(C)C(=O)C4CCC4)n3)cc2)C(C)(C)C)cc1
- DC50 [1]: 88 nM
- Emax [3]: 79%

SMILES: Cc1ncsc1-c1ccc(CNC(=O)[C@@H]2C[C@@H](O)CN2C(=O)[C@@H](NC(=O)COCCOCCOCCOc2ccc(Nc3ncc(Br)c(NCCCN(C)C(=O)C4CCC4)n3)cc2)C(C)(C)C)cc1
- DC50 [1]: > 1000 nM

SMILES: Cc1ncsc1-c1ccc(CNC(=O)[C@@H]2C[C@@H](O)CN2C(=O)[C@@H](NC(=O)COCCOCCOCCOCCOCCOc2ccc(Nc3ncc(Br)c(NCCCN(C)C(=O)C4CCC4)n3)cc2)C(C)(C)C)cc1
- DC50 [1]: 29 nM
- Emax [3]: 96%

SMILES: Cc1ncsc1-c1ccc(CNC(=O)[C@@H]2C[C@@H](O)CN2C(=O)[C@@H](NC(=O)COCCOCCCCOCCCCOCCOc2ccc(Nc3ncc(Br)c(NCCCN(C)C(=O)C4CCC4)n3)cc2)C(C)(C)C)cc1
- DC50 [1]: 6 nM
- Emax [3]: 96%

SMILES: Cc1ncsc1-c1ccc(CNC(=O)[C@@H]2C[C@@H](O)CN2C(=O)[C@H](C)NC(=O)COCCCOCCCCOCCCOc2ccc(Nc3ncc(Br)c(NCCCN(C)C(=O)C4CCC4)n3)cc2)cc1
- DC50 [1]: > 1000 nM
- IC50 [4]: 25000 nM
- Emax [3]: 34%

SMILES: Cc1ncsc1-c1ccc(CNC(=O)[C@@H]2C[C@@H](O)CN2C(=O)[C@@H](NC(=O)COCCCOCCCCOCCCOc2ccc(Nc3ncc(C4CC4)c(NCCCN(C)C(=O)C4CCC4)n3)cc2)C(C)(C)C)cc1
- DC50 [1]: 65 nM
- Kd [2]: 245 nM
- Emax [3]: 96%

SMILES: CCC[C@H](NC(=O)COCCCOCCCCOCCCOc1ccc(Nc2ncc(Br)c(NCCCN(C)C(=O)C3CCC3)n2)cc1)C(=O)N1C[C@H](O)C[C@H]1C(=O)NCc1ccc(-c2scnc2C)cc1
- DC50 [1]: 288 nM
- IC50 [4]: 16000 nM
- Emax [3]: 75%

SMILES: Cc1ncsc1-c1ccc(CNC(=O)[C@@H]2C[C@@H](O)CN2C(=O)[C@@H](NC(=O)COCCCOCCCCOCCCOc2ccc(Nc3nccc(NCCCN(C)C(=O)C4CCC4)n3)cc2)C(C)(C)C)cc1
- DC50 [1]: > 1000 nM
- Kd [2]: 725 nM

SMILES: Cc1ncsc1-c1ccc(CNC(=O)[C@@H]2C[C@@H](O)CN2C(=O)[C@@H](NC(=O)COCCCOCCCCOCCCOc2ccc(Nc3ncc(I)c(NCCCN(C)C(=O)C4CCC4)n3)cc2)C(C)(C)C)cc1
- DC50 [1]: 3 nM
- Kd [2]: 4 nM
- Emax [3]: 96%

SMILES: Cc1ncsc1-c1ccc(CNC(=O)[C@@H]2C[C@@H](O)CN2C(=O)[C@@H](NC(=O)COCCOCCOCCOCCOCCOCCOc2ccc(Nc3ncc(Br)c(NCCCN(C)C(=O)C4CCC4)n3)cc2)C(C)(C)C)cc1
- DC50 [1]: 34 nM
- Emax [3]: 96%

SMILES: Cc1ncsc1-c1ccc(CNC(=O)[C@@H]2C[C@@H](O)CN2C(=O)[C@@H](NC(=O)COCCCOCCCCOCCCOc2ccc(Nc3ncc(C4CCC4)c(NCCCN(C)C(=O)C4CCC4)n3)cc2)C(C)(C)C)cc1
- DC50 [1]: 544 nM
- Kd [2]: 1040 nM
- Emax [3]: 70%
